The list is not random: actives were taken first. Their share in the collection is about 1.5%.
Bfl-1 A1 inh: caspase 3/7 activation in MEF A1-2A-BIM cells, primary screen, A1 inhibitor project, cell-based, luminescence, HTS. 330,000 compounds, 0.066% hits. Caspase-Glo 3/7 luminescence, 3 h; percent of clofoctol response, vehicle zero. caspase activation, % (concentration not given with the values). AID 2462, 2010;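 active = over half of replicate activation scores above 10%, or exactly half above 10 with the replicate mean above 10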
HNF4A DNA FP: change in binding of human HNF4A to DNA, primary screen, biochemical, fluorescence polarization, FITC-DNA. 360,000 compounds, 0.3% hits. AID 1224865, 2016. activity change, % at 10 µM. Hepatocyte nuclear factor 4-alpha (Homo sapiens), P41235. 1 h; in the data active = activity change above about 30%, passing the limit was not always enough
EBNA-1 inhibitor: EBNA-1 DNA-binding inhibitors, primary screen, biochemical, fluorescence polarization; inhibition, % at 14.8 µM; 300,000 compounds, 0.34% hits; AID 1950, 2009; in the data active = inhibition above about 28%
ZTA counter: blocks Epstein-Barr virus ZTA, an EBNA-1 counter-screen. AID 2234. 320,000 compounds, 0.15% hits. ZTA-DNA binding, fluorescence polarization. inhibition, % at 11 µM; in the data active = inhibition above about 33%
Target sequence (P03206 whole entry, looked up): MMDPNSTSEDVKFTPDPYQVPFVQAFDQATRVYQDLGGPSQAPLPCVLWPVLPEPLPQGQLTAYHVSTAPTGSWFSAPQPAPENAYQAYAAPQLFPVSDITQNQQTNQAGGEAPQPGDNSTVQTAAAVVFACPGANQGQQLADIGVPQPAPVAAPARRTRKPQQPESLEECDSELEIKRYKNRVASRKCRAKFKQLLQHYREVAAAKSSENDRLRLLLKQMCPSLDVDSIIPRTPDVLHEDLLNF
CSN deneddyl inh: inhibitors of CSN-mediated cullin deneddylation, primary screen, biochemical, fluorescence polarization, uHTS; COP9 signalosome complex subunit 5 (Homo sapiens), Q92905; Purified CSN, SCF-Nedd8-OG deneddylation; 360,000 compounds, 0.38% hits; inhibition, % at 12.5 µM; AID 651999, 2013;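 active = pattern-corrected inhibition above about 35%, with an unprinted fluorescence ratio check between 0.5 and 1.5, limit read from the data, passing the limit was not always enough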;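 also: 0% = enzyme with substrate and 100% = substrate without enzyme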
Target sequence (Q92905 whole entry, looked up, one chain of several): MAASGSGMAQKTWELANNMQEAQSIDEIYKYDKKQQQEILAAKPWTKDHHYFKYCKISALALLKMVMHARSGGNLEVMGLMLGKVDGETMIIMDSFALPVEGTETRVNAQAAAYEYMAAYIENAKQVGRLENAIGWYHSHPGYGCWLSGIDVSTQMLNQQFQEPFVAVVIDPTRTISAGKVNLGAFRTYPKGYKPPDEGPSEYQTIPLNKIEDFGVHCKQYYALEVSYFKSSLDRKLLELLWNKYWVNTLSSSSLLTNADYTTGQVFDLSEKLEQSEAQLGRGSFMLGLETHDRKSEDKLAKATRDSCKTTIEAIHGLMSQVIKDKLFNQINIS
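Material: purified human Csn5 enzyme expressed in HEK293T cells / Medium: Tris buffer pH 7.5, NaCl, DTT, Tween-20, trehalose, ovalbumin / Compound dosing: 12.5 µM single point / Schedule: 90 min incubation of compound, enzyme and substrate at room temperature / Signal: fluorescence polarization of the substrate / Control set: no-enzyme wells high, enzyme-with-substrate wells low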
LANA-H2B inh: blockers of LANA interaction with H2A/H2B – biochemical, FP readout, HTS, primary screen; inhibition, % (concentration not given with the values); 320,000 compounds, 0.6% hits; cell-free LANA-H2A/H2B peptide, fluorescence polarization; Protein LANA1 (Human herpesvirus 8 type P (isolate GK18)), Q9QR71; AID 2629, 2010; in the data active = inhibition mostly above about 10%, no sharp cut-off; inactive = mostly below about 6.7%
EBNA-1 inh conf: EBNA-1 DNA-binding inhibitors, retest, confirmation, biochemical, fluorescence polarization, triplicate. shares compounds with EBNA-1 inhibitor. Recombinant EBNA-1 DBD, Cy5-DNA fluorescence polarization. inhibition, % at 14.8 µM. 830 compounds, 35% hits;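 active = mean inhibition across replicates above a set limit taken from the earlier primary screen, cut at about 28% in these data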;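 also: plate controls were EBNA-1 protein with DMSO for no effect and wells lacking EBNA-1 for full effect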
ZTA DNA inh trip: EBV Zta DNA binding inhibitors, counter-screen for EBNA-1 inhibitor project, biochemical, fluorescence polarization, triplicate. shares compounds with EBNA-1 inhibitor. Zta-ZRE DNA binding, Cy5 fluorescence polarization. inhibition, % at 11.1 µM. 830 tested, under 10 active. AID 2328, 2010;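 active = mean inhibition over triplicates above a set limit taken from the primary EBNA-1 screen, cut at about 37% in these data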;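 also: purified full length Zta protein with Cy5 labeled ZRE DNA probe; 0% = Zta with DMSO and 100% = wells lacking Zta protein; inhibitors lower polarization by freeing the labeled DNA probe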
Zta DNA confirm: EBV Zta binding to ZRE DNA, inhibitors, confirmation, biochemical, fluorescence polarization, triplicate; AID 2361, 2010; 320 compounds, 30% hits; shares compounds with ZTA counter; inhibition, % at 11.1 µM;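 active = mean inhibition across triplicate runs above the hit threshold derived for the original primary screen, cut at about 33% in these data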;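 also: 0% = Zta with DMSO and 100% = wells lacking Zta protein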
EBNA-1 counter: EBNA-1 DNA-binding inhibition, counter-screen for ZTA inhibitor project, biochemical, fluorescence polarization; shares compounds with ZTA counter; inhibition, % at 14.8 µM; 320 tested, under 10 active; AID 2362, 2010; call rule not given here
CSN deneddyl val: Csn5 deneddylation inhibitors, confirmation, biochemical, fluorescence polarization, single concentration, SCF-Nedd8OG substrate. shares compounds with CSN deneddyl inh. AID 720654, 2013. 540 compounds, 62% hits. inhibition, % at 16.6 µM. Csn5 deneddylation of SCF-Nedd8OG, 90 min; in the data active = inhibition above about 50%;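 also: 0% = DMSO with enzyme and 100% = no enzyme wells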
MMP-2 counter: MMP-2 protease inhibition counter-screen, confirmation, counter-screen for CSN deneddylation inhibitor project, biochemical, fluorescence, single concentration. 540 compounds, 33% hits. shares compounds with CSN deneddyl inh. AID 720655, 2013. recombinant MMP-2, FRET substrate fluorescence, 60 min. inhibition, % at 16.6 µM;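 active = corrected plate-normalized z-score of 5 or more, or -5 or less, or inhibition of 15% or more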;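 also: plate controls were DMSO wells with enzyme for no effect and buffer wells lacking MMP-2 for full effect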
Thrombin cntr: counter-screen for CSN deneddylation inhibitors: bovine thrombin inhibition | shares compounds with CSN deneddyl inh | bovine thrombin cleavage of Ub4-pepOG, fluorescence polarization | inhibition, % at 16.6 µM | 540 compounds, 49% hits;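 active = inhibition at or above a set limit, with a fluorescence interference ratio between 0.5 and a set maximum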
* marks the source's active call; other numbers are inactive results; nt = no result given.

SMILES	Bfl-1 A1 inh	HNF4A DNA FP	EBNA-1 inhibitor	ZTA counter	CSN deneddyl inh	LANA-H2B inh	Zta DNA confirm	EBNA-1 counter	others
Cc1nc2c(=O)n(C)c(=O)nc-2n(C)n1	-0.8	78.0*	-3.5	46.3*	62.6*	1.0	71.2*	-6.9	CSN deneddyl val=12.2;MMP-2 counter=10.4;Thrombin cntr=-40.8
CCOC(=O)CSc1ccc(C(=O)N2CCC3(CC2)OCCO3)cc1[N+](=O)[O-]	1.2	1.9	4.1	1.1	-0.4	5.2	nt	nt
COc1ccc(NC(=O)c2cn(CCC#N)nc2-c2cccc([N+](=O)[O-])c2)cc1	0.5	0.8	-0.1	-11.8	-0.4	0.4	nt	nt
CCCCC(=O)N/N=C/c1c(O)n(CC)c(=S)[nH]c1=O	-0.1	-1.9	6.7	36.1*	0.9	2.6	-2.7	-8.1
C[C@H]1[C@@H](OS(=O)(=O)O)C[C@@H]2C[C@H]([C@@H](O)c3cc(=O)[nH]c(=O)[nH]3)NC3=NC[C@H]1N32	nt	2.0	nt	nt	1.9	nt	nt	nt
O=C1C(=O)c2ccccc2-c2ccccc21	0.5	3.0	5.0	64.7*	58.6*	-12.1	68.1*	-8.2	CSN deneddyl val=0.2;MMP-2 counter=-1.6;Thrombin cntr=-38.7
CN(C)C(=O)Oc1noc2cc(Cl)ccc12	0.1	-2.2	34.0*	8.8	-1.4	-2.0	nt	nt	EBNA-1 inh conf=-7.7;ZTA DNA inh trip=-5.2
O=C(O)CC1OCC=C2CN3CCC45C6=CC(=O)C(=O)C([N+](=O)[O-])=C6NC4C1C2CC35 (stereo not drawn)	-0.6	-4.4	-18.8	41.4*	7.4	-4.3	67.5*	-1.7
O=C1NC(=O)N(Cc2ccco2)C(=O)/C1=C/C=C/c1ccco1	-0.3	-30.8	11.6	35.3*	45.8*	-1.5	30.7	7.3	CSN deneddyl val=47.6;MMP-2 counter=26.1*;Thrombin cntr=20.0*
COc1cc2c(cc1OC)CN(c1ccc([N+](=O)[O-])c(C(F)(F)F)c1)CC2	0.4	-0.7	-11.1	-25.3	2.1	5.1	nt	nt
CCCCOC1OCN(C2CCCCC2)CC1(C)C (stereo not drawn)	nt	0.4	nt	nt	-1.0	nt	nt	nt
CCN(CC)c1ccc(N=Cc2c(O)n(-c3cc(OC)ccc3OC)c(=O)[nH]c2=O)cc1	0.5	12.9	-16.6	34.4*	20.6	-3.7	-5.5	-5.7
COc1ccc(-c2csc(NC(=O)COC(=O)Cc3ccccc3)n2)cc1OC	-0.1	nt	30.5*	15.0	nt	-0.1	nt	nt	EBNA-1 inh conf=34.0*;ZTA DNA inh trip=-0.2
CCOC(=O)c1c(NS(=O)(=O)c2ccccc2)n(CCCOC)c2nc3ccccc3nc12	0.3	0.8	6.7	55.6*	48.5*	0.9	-3.7	-10.5	CSN deneddyl val=95.2*;MMP-2 counter=-2.7;Thrombin cntr=-0.8
C[n+]1c2ccccc2nc2ccc(NCCO)cc21	-0.5	-1.1	21.7	59.8*	6.5	7.2	48.2*	26.9
Cc1ccc(-n2c(O)c(/C=N/N3CCCCCC3)c(=O)[nH]c2=O)cc1C	-0.6	-5.3	-5.8	0.8	-1.1	0.9	nt	nt
CCN(CC)c1ccc(N=Cc2c(O)n(Cc3ccco3)c(=O)[nH]c2=O)cc1	-0.5	101.6	-6.7	36.6*	62.0*	8.1	3.9	-9.9	MMP-2 counter=-14.2;Thrombin cntr=25.1*
OCCNc1c2c(nc3ccccc13)CCCC2	-0.3	-2.7	-8.8	17.9	3.6	-2.3	nt	nt
COc1cc(C=C2C(=O)NC(=O)NC2=O)ccc1OS(=O)(=O)c1ccccc1[N+](=O)[O-]	0.3	2.2	4.2	24.6	5.0	1.6	nt	nt
COc1ccc(C(c2nnnn2-c2ccc3c(c2)OCCO3)N2CCC3(CC2)C(=O)NCN3c2ccccc2)cc1 (stereo not drawn)	nt	0.9	nt	nt	2.0	nt	nt	nt
CCc1ccc(N2C(=O)NC(=O)/C(=C\c3cc(C)n(-c4cc(C(=O)O)cc(C(=O)O)c4)c3C)C2=O)cc1	0.2	-19.0	-7.3	36.6*	23.7	-6.2	27.8	-7.6
CC(C)(CN)CC(=O)O	0.9	-0.6	-5.5	-2.0	5.3	-3.9	nt	nt
Cn1c(O)c(/C=N/N2CCCCC2)c(=O)[nH]c1=O	0.2	1.4	2.3	37.2*	-12.8	1.8	1.0	4.4
Cc1nc2cc(OC(=O)N(C)Cc3cccc(-c4ccncc4)c3)ccc2s1	nt	3.1	nt	nt	2.2	nt	nt	nt
O=C(O)CC1OCC=C2CN3CCC45c6ccccc6NC4C1C2CC35 (stereo not drawn)	0.2	-1.6	-0.1	-11.9	3.4	0.2	nt	nt
Cn1cc(C(=O)OCC(=O)Nc2ccccc2Cl)c2ccccc21	nt	1.7	nt	nt	2.8	nt	nt	nt
CN1C(=O)/C(=C/C=C/c2ccco2)C(=O)NC1=S	0.1	4.1	0.6	34.4*	65.2*	-3.7	69.1*	9.8	CSN deneddyl val=29.2;MMP-2 counter=19.8*;Thrombin cntr=50.1*
c1ccc(N2[C@@H]3CC[C@H]2c2ccccc2C3)cc1	nt	-3.0	nt	nt	6.9	nt	nt	nt

High-throughput results: PubChem BioAssay, several laboratories
